Assay outcomes deposited in PubChem by Sanford-Burnham Center for Chemical Genomics.
MT1-MMP act inh: blockers of MT1-MMP proenzyme processing, primary screen, HT1080 RFP-PRO-GFP cells, GFP/RFP fluorescence; GFP/RFP ratio fluorescence, overnight; percent of plate control window, DMSO zero; Matrix metalloproteinase-14 (Homo sapiens), P50281; 360,000 compounds, 0.061% hits; GFP/RFP ratio change, % at 20 µM;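 active means GFP/RFP ratio change of at least 30% with cell ATP level not reduced by more than half and red fluorescence within 50% of control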
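Test system: HT1080 RFP-PRO-GFP cells; Benchmarks: DMSO and RFP-L50D-GFP cell wells; Timing: cells overnight before dosing, compound overnight, 37 °C, 5% CO2; Compound: one 20 µM compound dose with 1% DMSO; Read-out: GFP/RFP fluorescence ratio.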
MPTP inh: mitochondrial permeability transition pore inhibitors, primary screen, biochemical, isolated mouse mitochondria, absorbance; AID 602449, 2012; inhibition, % at 10 µM; Ca2+ swelling absorbance, 30 min; 360,000 compounds, 1.4% hits;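 active means inhibition of 50% or more, scaled per plate between neutral and stimulator controls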;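 further: 0% = DMSO wells given calcium and 100% = 1 mM EGTA wells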
SKN-1 block: suppressors of acrylamide-induced Pgst-4::GFP reporter in worms, primary screen, SKN-1 inhibitor project, whole organism, uHTS, GFP/RFP fluorescence ratio, strain VP596; C. elegans VP596 Pgst-4::GFP/RFP ratio, 24 h; inhibition, % at 21.8 µM; 360,000 compounds, 0.49% hits; AID 624304, 2012;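 active means interference check ratio from 0.5 to 1.5 plus GFP to RFP signal ratio inhibition reaching or exceeding a fixed threshold, cut at about 30% in these data, passing the limit was not always enough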
ATG4B inhibitor: ATG4B protease inhibitors, primary screen, biochemical, fluorescence, uHTS; Cysteine protease ATG4B (Homo sapiens), Q9Y4P1; ATG4B cleavage of LC3-PLA2, NBD-HPC fluorescence, 1 h; inhibition, % at 8.33 µM; 340,000 compounds, 0.51% hits; in the data active means inhibition above about 40%
Target sequence (Q9Y4P1 whole entry, looked up): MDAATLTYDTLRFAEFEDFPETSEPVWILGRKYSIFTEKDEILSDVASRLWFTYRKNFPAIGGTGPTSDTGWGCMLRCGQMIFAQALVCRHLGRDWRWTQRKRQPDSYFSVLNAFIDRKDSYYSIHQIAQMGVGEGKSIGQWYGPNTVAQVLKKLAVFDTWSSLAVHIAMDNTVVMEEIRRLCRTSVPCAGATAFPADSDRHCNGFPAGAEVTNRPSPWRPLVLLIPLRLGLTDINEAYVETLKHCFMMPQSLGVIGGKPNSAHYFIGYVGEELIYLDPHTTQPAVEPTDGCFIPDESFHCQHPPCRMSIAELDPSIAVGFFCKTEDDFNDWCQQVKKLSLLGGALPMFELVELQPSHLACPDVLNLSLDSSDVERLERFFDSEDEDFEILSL
Rh123 counter: fluorescence retest of MPTP screen hits in isolated mitochondria, single concentration; shares compounds with MPTP inh; membrane potential, Rhodamine 123 fluorescence; inhibition, % at 10 µM; 5,000 compounds, 78% hits; in the data active means inhibition above about 22%;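 further: 0% = DMSO vehicle and 100% = positive control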
MPTP swell DR: mitochondrial permeability transition pore inhibitors, dose response, biochemical, absorbance, uHTS hits. shares compounds with MPTP inh. isolated mitochondria swelling. IC50, µM. 780 compounds, 58% hits; in the data active means IC50 below about 20 µM
MPTP counter DR: fluorescent counter-screen in isolated mitochondria, dose response, counter-screen for MPTP inhibitor project, biochemical, fluorescence, uHTS hits; shares compounds with MPTP inh; isolated mitochondria counterscreen, fluorescence read-out; IC50, µM; 780 compounds, 49% hits; in the data active means IC50 below about 80 µM
An asterisk follows results filed as active; i = inactive; . = not tested or not shown. In the library only some 2.3% were active in any assay of this set; here they are far more common.

SMILES | MT1-MMP act inh | MPTP inh | SKN-1 block | ATG4B inhibitor | Rh123 counter | others
Cn1c(=O)c2nc(NCc3ccccc3)sc2n(C)c1=O | 3 | 0 | 15 | 3 | .
O=C(O)c1ccccc1-c1ccccc1C(=O)Nc1nc2ccccc2s1 | -6 | 2 | 6 | 5 | .
CCCCCc1c2c(cc(O)c1C(=O)O)OC(=O)c1cc(C(=O)CCCC)c(OC)cc1O2 | 0 | 95* | 8 | 2 | 57*
OC(c1ccccc1)(c1nc(-c2ccc(Cl)cc2)cs1)C(F)(F)F (stereo unspecified) | 0 | 1 | 15 | . | .
O=C(Nc1ccc(Oc2ccccc2)cc1)C1CCN(c2c3c(nc4ncnn24)CCC3)CC1 | -7 | 67* | 9 | -19 | 76*
O=C(CN1CCOCC1)NNC(=S)Nc1ccc(Cl)cc1 | -1 | 0 | -2 | 4 | .
COC(=O)c1ccc(NC(=S)NCCc2cccc(C)c2)cc1 | 6 | 88* | 2 | -8 | 91*
COc1cc(NC(=O)CCS(=O)(=O)c2ccc3c(c2)n(C)c(=O)c(=O)n3C)cc(OC)c1 | 14 | 0 | 18 | 3 | .
NC(N)=Nc1nc(-c2ccccc2)c2cc(F)ccc2n1 | -19 | 82* | 7 | 13 | 2 | MPTP swell DR=6.2*;MPTP counter DR=47*
Cc1ccc2nc(/C(C#N)=C\c3ccc(Oc4ccc([N+](=O)[O-])cn4)cc3)[nH]c2c1 | -10 | 65* | -8 | 14 | 19 | MPTP swell DR=>100;MPTP counter DR=10*
Cc1cc(C(=O)CSc2nc3ccccc3[nH]2)c(C)n1Cc1ccco1 | -1 | 86* | 19 | -14 | 83*
Cc1c(N=Nc2c(-c3ccc([N+](=O)[O-])cc3)[nH]n(C(N)=S)c2=O)cccc1[N+](=O)[O-] | -45 | 96* | 20 | -2 | 67*
O=C(Nc1cccc(F)c1)Nc1ccc2c(c1)CCC2 | 2 | 67* | 2 | -5 | 92*
C=CCNCCCOc1ccc(Cl)cc1C(C)(C)C | -2 | 0 | -3 | 1 | .
Cc1ccc(S(N)(=O)=O)cc1NC(=O)C(c1ccccc1)c1ccccc1 | -1 | 2 | 16 | 0 | .
O=C(CN1CCCCC1)NC(=O)NC1CCCCC1 | 1 | 1 | -2 | 5 | .
Cc1ccc(S(=O)(=O)Nc2ccc(N=Nc3ccc(O)cc3)cc2)cc1 | 3 | 56* | 18 | -17 | 43*
Cc1nc2ccccc2c2oc(C(=O)NCc3ccc4c(c3)OCO4)cc12 | 0 | 63* | 8 | -16 | 31*
COc1ccccc1C(=O)NCCN1CCN(c2ccccc2)CC1 | -2 | 0 | 7 | 1 | .
O=C(NNC1=Nc2cccc3cccc1c23)c1ccc(Br)cc1 | -80 | 83* | 0 | 3 | 67*
O=C(Nc1ccc(F)cc1)Oc1ccccc1N1CCOCC1 | -4 | 7 | 4 | 1 | .
CCOc1ccc(NC(=S)NNC(=S)Nc2cccc(C(F)(F)F)c2)cc1 | 2 | 80* | -6 | -4 | 57*
Cn1ncc([N+](=O)[O-])c1C(=O)N1CCOCC1 | -2 | 0 | -19 | -5 | .
COc1cc(C(=O)COC(=O)c2cnc(C)cn2)ccc1OC(F)F | -10 | 2 | 6 | 5 | .
Cc1ccc(NC(=O)CSc2nnc(NC(=O)C3CC3)s2)cc1 | -2 | -1 | 4 | 7 | .
